Source: PMC3038628 (Journal of molecular biology, 2010)

Tests used:
[1] = target: α-tocopherol transfer protein (α-TTP); conditions: cited from earlier work
[2] = FRET assay of NBD-Toc transfer from α-TTP variants to LUVs; assay type: biochemical; conditions: for Rate of NBD-Toc transfer to LUV, Rate^mut/Rate^wt: relative to wild type; for Rate of NBD-Toc transfer to LUV, Rate: PC vesicles, 0.225 μM NBD-Toc, 2 μM α-TTP, 100 μM vesicles, room temperature
Summary of the method: (§1)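 Each protein (4 μM) was preloaded with 0.45 μM NBD-Toc for 15 min in SET buffer (pH 7.4). It was then stopped-flow mixed at room temperature with 200 μM acceptor vesicles of 97% liver PC and 3% TRITC-PE (finals 0.225 μM, 2 μM, 100 μM). Vesicles were sonicated SUVs (~60 nm) or extruded LUVs (150 nm). NBD quench was normalised to initial fluorescence and fitted single-exponentially.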

[3] = Dual polarization interferometry of protein adsorption to immobilized bilayer; assay type: binding; conditions: for Ads^mut/Ads^wt (0.50 μM injection): 0.50 μM protein injection; for Ads^mut/Ads^wt (1.0 μM injection): 1.0 μM protein injection
Summary of the method: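 Recombinant α-TTP (E. coli BL21(DE3), glutathione affinity, thrombin-cleaved) was dialysed 1 h at 4 °C into pH 7.4 phosphate/137 mM NaCl buffer. It was injected at 25 μl/min for 8 min over a 90:10 DOPC:DOPS bilayer on a silicon oxynitride chip at 20 °C. Adsorbed mass was measured at 0.5 and 1.0 μM in quadruplicate, two channels each. Kd came from fitting Bmax against concentration.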

[4] = FRET assay of NBD-Toc transfer from α-TTP variants to SUVs; assay type: biochemical; conditions: for Rate of NBD-Toc transfer to SUV, Rate: PC vesicles, 0.225 μM NBD-Toc, 2 μM α-TTP, 100 μM vesicles, room temperature; for Reduction of rate of transfer to SUVs: reduction relative to wild type; for Rate of NBD-Toc transfer to SUV, Rate^mut/Rate^wt: relative to wild type
Summary of the method: as §1

[5] = test system: HepG2 cells; assay: α-TTP-induced secretion of NBD-tocopherol from cultured hepatocytes; assay type: cell-based, Human; conditions: transiently transfected HepG2; NBD-Toc fluorescence
Summary of the method: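 HepG2/C3A cells on collagen-coated coverslips (DMEM, 10% FBS) were transiently transfected with α-TTP variants in pcDNA3.1, with mock controls. At 30 h they received 5 μM lipoprotein-complexed NBD-tocopherol for 16–18 h at 37 °C, then 4 h in normal medium for secretion. Cells were fixed, permeabilised and DAPI-stained. NBD fluorescence was imaged at 40× over >14 fields per slide, normalised to cell number; expression was checked by Western blot.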

[6] = Filtration; assay type: binding; conditions: compared with wild type
Summary of the method: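 Recombinant α-TTP (31.5 μg) was incubated with increasing concentrations of sonicated SUVs or extruded 150 nm LUVs in SET buffer for 30 min at room temperature. Mixtures were spun through 100 kDa-cutoff filters at 10,000g for 20 min to separate vesicle-bound from free protein. Protein was resolved on gels, stained with colloidal Coomassie and quantified by band densitometry.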

Adsorption/binding to immobilized bilayers by DPI, % of wild type ([3]; injection concentration not stated) [%] | Binding to immobilized bilayers, % of WT ([3]; printed "for LUVs") [%] | Binding to immobilized bilayers, % of WT ([3]; printed "for SUVs") [%] | Vesicle binding to SUVs (in words) [6] | Molecule | Kd [1] [nM] | Rate of NBD-Toc transfer to LUV, Rate^mut/Rate^wt [2] [%] | Ads^mut/Ads^wt (0.50 μM injection) [3] | Ads^mut/Ads^wt (1.0 μM injection) [3] | Fold change in affinity ([3]; relative to wild type) | Rate of NBD-Toc transfer to SUV, Rate [4] [s⁻¹] | Reduction of rate of transfer to SUVs [4] [%] | Rate of NBD-Toc transfer to SUV, Rate^mut/Rate^wt [4] [%] | Inhibition of tocopherol secretion as compared to the wild-type TTP [5] [fold] | Rate of NBD-Toc transfer to LUV, Rate [2] [s⁻¹]
– | – | – | – | Cc1c(C)c2c(c(C)c1O)CC[C@@](C)(CCC[C@H](C)CCC[C@H](C)CCCC(C)C)O2 [α-tocopherol] | ~25 | – | – | – | – | – | – | – | – | –
– | – | – | – | F169D: α-TTP mutant, Phe169 to Asp (helix A8) (protein, UniProt P49638 1-278, looked up, variant F169D) Alpha-tocopherol transfer …: MAEARSQPSAGPQLNALPDHSPLLQPGLAALRRRAREAGVPLAPLPLTDSFLLRFLRARDFDLDLAWRLLKNYYKWRAECPEISADLHPRSIIGLLKAGYHGVLRSRDPTGSKVLIYRIAHWDPKVFTAYDVFRVSLITSELIVQEVETQRNGIKAIFDLEGWQFSHADQITPSVAKKIAAVLTDSFPLKVRGIHLINEPVIFHAVFSMIKPFLTEKIKERIHMHGNNYKQSLLQHFPDILPLEYGGEEFSMEDICQEWTNFIMKSEDYLSSISESIQ | – | 0 | 0.18 | 0.23 | 14.3 | 0.015 ± 0.002 | 88 | 12 | 5 | –
171 | 180 | 171 | essentially indistinguishable | K217A: α-TTP mutant, surface Lys217 (helix A11) to Ala (protein, UniProt P49638 1-278, looked up, variant K217A) Alpha-tocopherol transfer …: MAEARSQPSAGPQLNALPDHSPLLQPGLAALRRRAREAGVPLAPLPLTDSFLLRFLRARDFDLDLAWRLLKNYYKWRAECPEISADLHPRSIIGLLKAGYHGVLRSRDPTGSKVLIYRIAHWDPKVFTAYDVFRVSLITSELIVQEVETQRNGIKAIFDLEGWQFSHAFQITPSVAKKIAAVLTDSFPLKVRGIHLINEPVIFHAVFSMIKPFLTEAIKERIHMHGNNYKQSLLQHFPDILPLEYGGEEFSMEDICQEWTNFIMKSEDYLSSISESIQ | – | 62 | 1.71 | 1.80 | – | 0.130 ± 0.011 | – | 102 | – | 0.010 ± 0.004
– | – | – | diminished vesicle binding | F169A: α-TTP mutant, Phe169 to Ala (protein, UniProt P49638 1-278, looked up, variant F169A) Alpha-tocopherol transfer …: MAEARSQPSAGPQLNALPDHSPLLQPGLAALRRRAREAGVPLAPLPLTDSFLLRFLRARDFDLDLAWRLLKNYYKWRAECPEISADLHPRSIIGLLKAGYHGVLRSRDPTGSKVLIYRIAHWDPKVFTAYDVFRVSLITSELIVQEVETQRNGIKAIFDLEGWQFSHAAQITPSVAKKIAAVLTDSFPLKVRGIHLINEPVIFHAVFSMIKPFLTEKIKERIHMHGNNYKQSLLQHFPDILPLEYGGEEFSMEDICQEWTNFIMKSEDYLSSISESIQ | – | 48 | 0.33 | 0.51 | – | 0.067 ± 0.006 | 47 | 53 | 2 | 0.008 ± 0.002
